ChEMBL document CHEMBL1157100, “The alkyl-connected 2-amino-6-vinylpurine (AVP) crosslinking agent for improved selectivity to the cytosine base in RNA” (Bioorg Med Chem, 2010)
Calls of active or inactive are those of the source. No cut-off for these calls is given here.

How the values were obtained:
Type in all cases: nucleic-acid assay
Nucleic Acid [1] = assay: Binding affinity to FAM-tagged r-(GAAAYAAGAGGAAAGA)-RNA assessed as crosslinking by PAGE
Procedure, shortened: (§1)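 Reactive ODN at 10 µM with 1 µM FAM-labeled target DNA or RNA in 100 mM NaCl, 50 mM MES pH 5 plus RNase OUT, mixed at 0 °C and then incubated at 37 °C. Reactions were stopped at set times with formamide/EDTA/bromophenol blue buffer. Products were resolved on 15% denaturing polyacrylamide gel with 7 M urea, and FAM band intensities were quantified to give crosslinking yield.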

Nucleic Acid [2] = assay: Binding affinity to FAM-tagged d-(GAAAYAAGAGGAAAGA)-DNA assessed as crosslinking at 10 uM by alkylation method; procedure, shortened: as §1
Nucleic Acid [3] = assay: Binding affinity to FAM-tagged r-(GAAAYAAGAGGAAAGA)-RNA assessed as crosslinking at 10 uM by alkylation method; procedure, shortened: as §1

Activity (Nucleic Acid [1]): Active | Activity (Nucleic Acid [2]): Active | Activity (Nucleic Acid [3]): Active
Compound: CSCCc1nc(N)nc2c1ncn2CC[C@H]1C[C@H](OP(=O)(O)OC[C@H]2O[C@@H](n3cc(C)c(=O)[nH]c3=O)C[C@@H]2OP(=O)(O)OC[C@H]2O[C@@H](n3cc(C)c(=O)[nH]c3=O)C[C@@H]2OP(=O)(O)OC[C@H]2O[C@@H](n3ccc(N)nc3=O)[C@H](O)[C@@H]2OP(=O)(O)OC[C@H]2O[C@@H](n3cc(C)c(=O)[nH]c3=O)C[C@@H]2OP(=O)(O)OC[C@H]2O[C@@H](n3ccc(N)nc3=O)[C@H](O)[C@@H]2OP(=O)(O)OC[C@H]2O[C@@H](n3ccc(N)nc3=O)[C@H](O)[C@@H]2OP(=O)(O)OC[C@H]2O[C@@H](n3cc(C)c(=O)[nH]c3=O)C[C@@H]2OP(=O)(O)OC[C@H]2O[C@@H](n3cc(C)c(=O)[nH]c3=O)C[C@@H]2OP(=O)(O)OC[C@H]2O[C@@H](n3cc(C)c(=O)[nH]c3=O)C[C@@H]2OP(=O)(O)OC[C@H]2O[C@@H](n3ccc(N)nc3=O)[C@H](O)[C@@H]2OP(=O)(O)OC[C@H]2O[C@@H](n3cc(C)c(=O)[nH]c3=O)C[C@@H]2OP(=O)(O)O)[C@@H](COP(=O)(O)O[C@H]2C[C@H](n3cc(C)c(=O)[nH]c3=O)O[C@@H]2COP(=O)(O)O[C@H]2C[C@H](n3cc(C)c(=O)[nH]c3=O)O[C@@H]2COP(=O)(O)O[C@H]2C[C@H](n3cc(C)c(=O)[nH]c3=O)O[C@@H]2COP(=O)(O)O[C@H]2[C@@H](O)[C@H](n3ccc(N)nc3=O)O[C@@H]2CO)O1
